Results from different studies.
Each line is one published result; the experiments were not run side by side.
Target: Calcium/calmodulin-dependent protein kinase type 1B (PNCK, Homo sapiens, UniProt Q6P2M8)

The remaining binding of `Cc1cnc(Nc2ccc(C(=O)N3CCC(N4CCCC4)CC3)cc2)nc1-c1cc2ccccc2s1` is reported as 36% (binding; competition with immobilised ligand; 1 µM).
`F[C@@H]1CCN(c2nccc(-c3cnn4ncccc34)n2)C1` gave a remaining binding of 100% (binding; 1 µM).
For `CNC(=O)[C@@H]1CC[C@@H](n2c(-c3ccc4cnccc4c3)nc3ccc(C(=O)NCc4cccc(C(N)=O)c4)cc32)C1`, the remaining binding was 85% (binding; competition with immobilised ligand; 1 µM).
For `CC1=C(C#N)C(c2ccc3c(c2)c(NC(=O)c2ccccc2C)nn3C)C(C#N)=C(C)N1`, the remaining binding was 85% (cell-free assay; competition with immobilised ligand; 1 µM).
With `O=C(NCC1CCOCC1)c1n[nH]cc1NC(=O)c1c(F)cccc1F` the remaining binding was 87% (binding; competition with immobilised ligand; 1 µM).
For `COc1ccnn2ncc(-c3ccnc(N(C)C)n3)c12`, the remaining binding was 100% (binding; 1 µM).
`O=C(c1ccc(Nc2nccc(-c3cc4ccccc4s3)n2)cc1)N1CCC(N2CCCC2)CC1` gave a remaining binding of 47% (binding; competition with immobilised ligand; 1 µM).
For `CC(C)(O)c1cncc(-c2nc3ccc(F)cc3n2C2CC2)c1`, the remaining binding was 100% (cell-free assay; competition with immobilised ligand; 1 µM).
With `COc1cnc(Nc2cccc(S(N)(=O)=O)c2)nc1N1CCN(c2ccccc2)CC1` the remaining binding was 92% (binding; competition with immobilised ligand; 1 µM).
`Cc1cnn2ncc(-c3ccnc(N(C)C)n3)c2c1` has a remaining binding of 97% (binding; 1 µM).
With `O=C(NCCCN1CCOCC1)c1ccc(Nc2ncc(Cl)c(-c3ccc(Cl)s3)n2)cc1` the remaining binding was 82% (binding; competition with immobilised ligand; 1 µM).
`CCCOc1ccc([C@H]2[C@H](C(=O)O)[C@@H](c3ccc4c(c3)OCO4)CN2CC(=O)Nc2c(CC)cccc2CC)cc1` gave a remaining binding of 77% (cell-free assay; competition with immobilised ligand; 1 µM).
`C[C@@H]1CCN(c2nccc(-c3cnn4ncccc34)n2)C1` has a remaining binding of 89% (binding; 1 µM).
`CNCc1ccccc1-c1csc([C@H](C)Nc2nc(C)nc3cc(OC)c(OC)cc23)c1` gave a remaining binding of 100% (cell-free assay; competition with immobilised ligand; 1 µM).
For `c1cncc(-c2cccc(Nc3nccc(NC4CCCCC4)n3)c2)c1`, the remaining binding was 53% (binding; competition with immobilised ligand; 10 µM).
For `CC1=C(C#N)[C@@H](c2ccc3[nH]nc(C)c3c2)C(C#N)=C(c2ccc(Cl)cc2)N1`, the remaining binding was 98.5% (cell-free assay; competition with immobilised ligand; 1 µM).
`COc1ncc2cc3ccccc3nc2c1C#N` has a remaining binding of 95% (cell-free assay; competition with immobilised ligand; 5 µM).
For `N#CC1(c2ccccn2)CCN(Cc2cc(C(=O)N3CCCC3)c(=O)n3ccccc23)CC1`, the remaining binding was 90% (cell-free assay; competition with immobilised ligand; 1 µM).
The remaining binding of `N[C@H]1CCN(c2nccc(-c3cnn4ncccc34)n2)C1` is reported as 84% (binding; 1 µM).
